Source: ChEMBL document CHEMBL1770091, “Synthesis and biological evaluation of benzyl styrylsulfonyl derivatives as potent anticancer mitotic inhibitors” (Bioorg Med Chem Lett, 2011)
Values belong to the compound of their own block, whether it stands above or below them.

Columns and labels:
MCF7 [1] = test: Cytotoxicity against human MCF7 cells after 72 hrs by MTT assay; format: functional; settings: MCF7, 72 h
How it was run: (§1)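 Standard 72-h MTT cytotoxicity assay, reported as GI50. Cancer lines were run alongside non-transformed MRC-5 lung fibroblasts.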

[2] = Cytotoxicity against human MRC5 cells after 72 hrs by MTT assay; format: cell-based; how it was run: as §1
HCT-116 = test: Cytotoxicity against human HCT116 cells after 72 hrs by MTT assay; format: functional; settings: HCT-116, 72 h; how it was run: as §1
T47D [3] = test: Cytotoxicity against human T47D cells after 72 hrs by MTT assay; format: functional; how it was run: as §1
[4] = Cytotoxicity against human MDA468 cells after 72 hrs by MTT assay; format: functional; settings: MDA-MB-468, 72 h
How it was run: (§2)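 MDA-468 cells were exposed to compound for 24, 48 or 72 h and growth inhibition was read by MTT assay. GI50 is the mean ± s.d. of three independent assays.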

MRC5 [5] = test: Ratio of GI50 for human MRC5 cells to GI50 for human MCF7 cells
How it was run: (§3)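 Selectivity was calculated as GI50 in non-transformed MRC-5 fibroblasts divided by GI50 in each cancer line. All GI50 values came from 72-h MTT assays.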

MRC5 [6] = test: Ratio of GI50 for human MRC5 cells to GI50 for human MDA468 cells; how it was run: as §3
MRC5 [7] = test: Ratio of GI50 for human MRC5 cells to GI50 for human HCT116 cells; how it was run: as §3
T47D [8] = test: Ratio of GI50 for human MRC5 cells to GI50 for human T47D cells; how it was run: as §3
MDA-MB-468 = test: Induction of apoptosis in human MDA468 cells assessed as appearance of apoptotic bodies after 20 hrs by annexinV/propidium iodide staining; format: functional, cell-based
How it was run: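 After overnight culture, 4×10^5 cells per well were treated with compound at 0.5, 1 and 10 μM for 20 h. Apoptosis was measured by annexin V/PI double staining and flow analysis, scored as early (annexin V-positive) plus late (annexin V- and PI-positive) apoptotic cells. Mean ± s.d. of three independent experiments versus DMSO vehicle control.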

MRC5 [9] = test: Metabolic stability of the compound in human MRC5 cells at 1 uM; format: ADME, cell-based; settings: mrc5, 1 µM
[10] = Cytotoxicity against human MDA468 cells after 48 hrs by MTT assay; format: functional; settings: MDA-MB-468, 48 h; how it was run: as §2
MCF7 [11] = test: Metabolic stability of the compound in human MCF7 cells at 1 uM; format: ADME, cell-based; settings: mcf7, 1 µM
[12] = Cytotoxicity against human MDA468 cells after 24 hrs by MTT assay; format: functional; settings: MDA-MB-468, 24 h; how it was run: as §2
[13] = Cell cycle arrest in human MDA468 cells assessed as accumulation at G2/M phase at 0.5 uM after 20 hrs by flow cytometry; format: functional, cell-based; settings: MDA-MB-468
How it was run: (§4)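 Cells in exponential growth seeded at 4×10^5, incubated overnight at 37 °C in humidified 5% CO2, then exposed to compound for 20 h. Cells collected, washed once in cold PBS, resuspended in hypotonic fluorochrome solution, and analysed for cell-cycle distribution (% G2/M DNA content) by flow cytometry. Mean ± s.d. of three independent experiments; DMSO vehicle control.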

[14] = Cell cycle arrest in human MDA468 cells assessed as accumulation at G2/M phase at 1 uM after 20 hrs by flow cytometry; format: functional, cell-based; settings: MDA-MB-468; how it was run: as §4

Compound: COc1ccc(CS(=O)(=O)/C=C/c2ccc(OC)c(OC)c2OC)cc1[N+](=O)[O-]
GI50 (MCF7 [1]): > 30 µM
GI50 at 72 h [2]: > 30 µM
GI50 (HCT-116): 27.9 µM
GI50 (T47D [3]): > 30 µM
GI50 [4]: 21.9 µM

Compound: COc1cc(OC)c(/C=C/S(=O)(=O)Cc2ccc(OC)c(NC(C)=O)c2)c(OC)c1
GI50 (MCF7 [1]): 0.35 µM
GI50 at 72 h [2]: 0.81 µM
GI50 (HCT-116): 0.15 µM

Compound: COc1ccc(CS(=O)(=O)CC(=O)Nc2ccccc2)cc1N
GI50 (MCF7 [1]): > 30 µM
GI50 at 72 h [2]: > 30 µM
GI50 (HCT-116): > 30 µM
GI50 (T47D [3]): > 30 µM
GI50 [4]: > 30 µM

Compound: COc1ccc(CS(=O)(=O)/C=C/c2ccc(OC)c(OC)c2OC)cc1N
GI50 (MCF7 [1]): 5.95 µM
GI50 at 72 h [2]: > 30 µM
GI50 (HCT-116): 5.31 µM
GI50 (T47D [3]): 5.9 µM
GI50 [4]: 3.48 µM

Compound: COc1cc(/C=C/S(=O)(=O)Cc2ccc(OC)c(N)c2)cc(OC)c1
RatioGI50 (MRC5 [5]): <80
RatioGI50 (MRC5 [6]): <80
GI50 (MCF7 [1]): 0.49 µM
GI50 at 72 h [2]: > 30 µM
RatioGI50 (MRC5 [7]): <80
GI50 (HCT-116): 0.54 µM
GI50 (T47D [3]): 0.53 µM
GI50 [4]: 0.52 µM
RatioGI50 (T47D [8]): <80

Compound: COc1ccc(OC)c(NC(=O)CS(=O)(=O)Cc2ccc(OC)c([N+](=O)[O-])c2)c1
GI50 (MCF7 [1]): > 30 µM
GI50 at 72 h [2]: > 30 µM
GI50 (HCT-116): > 30 µM
GI50 (T47D [3]): > 30 µM
GI50 [4]: > 30 µM

Compound: COc1ccc(CS(=O)(=O)/C=C/c2c(OC)cccc2OC)cc1[N+](=O)[O-]
GI50 (MCF7 [1]): 13.7 µM
GI50 at 72 h [2]: > 30 µM
GI50 (HCT-116): 10.2 µM
GI50 (T47D [3]): > 30 µM
GI50 [4]: 5.46 µM

Compound: COc1cc(OC)c(/C=C/S(=O)(=O)Cc2ccc(OC)c(N)c2)c(OC)c1
GI50 (MCF7 [1]): < 0.01 µM
GI50 at 72 h [2]: 0.08 µM
GI50 (HCT-116): < 0.01 µM
GI50 [4]: 0.03 µM

Compound: COc1cc(/C=C/S(=O)(=O)Cc2ccc(OC)c([N+](=O)[O-])c2)cc(OC)c1
GI50 (MCF7 [1]): > 30 µM
GI50 at 72 h [2]: > 30 µM
GI50 (HCT-116): > 30 µM
GI50 (T47D [3]): > 30 µM
GI50 [4]: 16.5 µM

Stability (MRC5 [9]): Stable
Stability (MCF7 [11]): Stable
Compound: COc1cc(OC)c(/C=C/[S+]([O-])Cc2ccc(OC)c(N)c2)c(OC)c1 (configuration not stated)
Activity (MDA-MB-468): Dose-dependent effect
GI50 [10]: 0.137 µM
GI50 (MCF7 [1]): < 0.01 µM
GI50 at 72 h [2]: > 30 µM
GI50 [12]: 0.559 µM
GI50 (HCT-116): < 0.01 µM
GI50 (T47D [3]): 0.06 µM
Activity [13]: 77%
Activity [14]: 85%
GI50 [4]: < 0.01 µM

Stability (MRC5 [9]): Stable
Stability (MCF7 [11]): Stable
Compound: COc1cc(OC)c(/C=C/S(=O)(=O)Cc2ccc(OC)c(NCC(=O)O)c2)c(OC)c1 [RIGOSERTIB]
Activity (MDA-MB-468): Dose-dependent effect
GI50 [10]: 0.302 µM
GI50 (MCF7 [1]): 0.05 µM
GI50 at 72 h [2]: 0.71 µM
GI50 [12]: 0.601 µM
GI50 (HCT-116): 0.05 µM
GI50 (T47D [3]): < 0.01 µM
Activity [13]: 58%
Activity [14]: 84%
GI50 [4]: 0.02 µM

Compound: COc1cc(OC)c(/C=C/S(=O)(=O)Cc2ccc(OC)c([N+](=O)[O-])c2)c(OC)c1
GI50 (MCF7 [1]): 0.88 µM
GI50 at 72 h [2]: 2.91 µM
GI50 (HCT-116): 0.66 µM

Compound: COc1ccc(CS(=O)(=O)CC(=O)Nc2c(C)cc(C)cc2C)cc1[N+](=O)[O-]
GI50 (MCF7 [1]): > 30 µM
GI50 at 72 h [2]: 28 µM
GI50 (HCT-116): 7.91 µM
GI50 (T47D [3]): > 30 µM
GI50 [4]: > 30 µM

Compound: COc1ccc(CS(=O)(=O)/C=C/c2c(OC)cccc2OC)cc1N
RatioGI50 (MRC5 [5]): <280
RatioGI50 (MRC5 [6]): <280
GI50 (MCF7 [1]): 0.04 µM
GI50 at 72 h [2]: 17.1 µM
RatioGI50 (MRC5 [7]): <280
GI50 (HCT-116): 0.02 µM
GI50 (T47D [3]): 0.05 µM
GI50 [4]: 0.06 µM
RatioGI50 (T47D [8]): <280

Compound: COc1ccc(CS(=O)(=O)CC(=O)Nc2c(C)cc(C)cc2C)cc1N
GI50 (MCF7 [1]): > 30 µM
GI50 at 72 h [2]: > 30 µM
GI50 (HCT-116): > 30 µM
GI50 (T47D [3]): > 30 µM
GI50 [4]: > 30 µM

Compound: COc1cc(OC)c(NC(=O)CS(=O)(=O)Cc2ccc(OC)c([N+](=O)[O-])c2)c(OC)c1
GI50 (MCF7 [1]): > 30 µM
GI50 at 72 h [2]: > 30 µM
GI50 (HCT-116): 18.8 µM
GI50 (T47D [3]): > 30 µM
GI50 [4]: > 30 µM

Compound: COc1ccc(CS(=O)(=O)CC(=O)Nc2ccccc2)cc1[N+](=O)[O-]
GI50 (MCF7 [1]): > 30 µM
GI50 at 72 h [2]: > 30 µM
GI50 (HCT-116): > 30 µM
GI50 (T47D [3]): > 30 µM
GI50 [4]: > 30 µM
